Source: ChEMBL document CHEMBL1153905, “Functionalized 3-benzylidene-indolin-2-ones: inducers of NAD(P)H-quinone oxidoreductase 1 (NQO1) with antiproliferative activity” (Bioorg Med Chem, 2009)
One block for each compound: values may come before it.

Assays:
[1] = Ratio of induction of NQO1 activity to induction of CYP1 activity in mouse Hepa-1c1c7 cells at 5 nM after 48 hrs
CYP1A1 [2] = biological target: T1, CYP1A1 (Mus musculus, UniProt P00184); experiment: Induction of CYP1A1 activity in mouse Hepa-1c1c7 cells assessed as induction ratio at 5 nM after 48 hrs by EROD assay relative to control; assay type: ADME, cell-based
T1 sequence (P00184 whole entry): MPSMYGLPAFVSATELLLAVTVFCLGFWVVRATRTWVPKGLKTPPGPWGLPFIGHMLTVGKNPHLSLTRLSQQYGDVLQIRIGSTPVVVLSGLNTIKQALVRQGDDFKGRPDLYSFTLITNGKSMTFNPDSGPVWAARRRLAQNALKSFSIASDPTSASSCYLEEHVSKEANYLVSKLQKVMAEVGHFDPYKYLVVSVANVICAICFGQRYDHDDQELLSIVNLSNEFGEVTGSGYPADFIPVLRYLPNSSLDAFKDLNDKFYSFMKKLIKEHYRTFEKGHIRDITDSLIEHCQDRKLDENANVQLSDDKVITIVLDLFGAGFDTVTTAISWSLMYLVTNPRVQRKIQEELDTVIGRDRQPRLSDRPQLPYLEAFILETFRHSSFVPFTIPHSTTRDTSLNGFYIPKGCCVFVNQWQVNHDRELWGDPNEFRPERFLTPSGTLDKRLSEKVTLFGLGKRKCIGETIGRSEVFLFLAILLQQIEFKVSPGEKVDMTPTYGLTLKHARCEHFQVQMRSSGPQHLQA
How it was run: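 Hepa1c1c7 cells were seeded at 10,000 per well and grown 24 h. They were then exposed 48 h to compound (final DMSO 0.5% v/v) at about 4 × the NQO1 CD. After a PBS wash, cells got 5 µM 7-ethoxyresorufin plus 2 mM salicylamide in medium, 37 °C, 40 min. Resorufin was read at ex 530/em 590 nm, corrected for compound fluorescence. Ratio = (F treated − blank)/(F DMSO control − blank); mean ± SD, n = 3.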

[3] = biological target: NAD(P)H dehydrogenase [quinone] 1 (Mus musculus) (UniProt Q64669); experiment: Induction of NQO1 activity in mouse Hepa-1c1c7 cells assessed as induction ratio at 5 nM after 48 hrs by MTT assay relative to control; assay type: cell-based
Sequence of NAD(P)H dehydrogenase [quinone] 1 (Mus musculus) (Q64669 whole entry): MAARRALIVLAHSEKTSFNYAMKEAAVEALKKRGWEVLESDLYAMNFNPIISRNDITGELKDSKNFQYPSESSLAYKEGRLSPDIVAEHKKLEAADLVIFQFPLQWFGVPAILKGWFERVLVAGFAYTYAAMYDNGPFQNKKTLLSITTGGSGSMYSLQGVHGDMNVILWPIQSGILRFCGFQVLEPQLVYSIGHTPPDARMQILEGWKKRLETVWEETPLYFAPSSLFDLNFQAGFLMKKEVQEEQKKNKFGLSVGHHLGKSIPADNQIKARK
How it was run: (§1)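 Hepa1c1c7 cells, 10,000 per well, 24 h, were then treated 48 h (DMSO ≤0.5%). Digitonin/EDTA lysates were assayed for menadione-dependent MTT-formazan formation using a G6P/G6PDH NADPH-generating mix with FAD at pH 7.4. The reaction ran 5 min, was stopped with dicoumarol, and read at A590. Degree of induction = (A test − blank)/(A control − blank). Ratios were read off the induction–concentration plot at the EROD test concentration.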

[4] = Cytotoxicity against mouse Hepa-1c1c7 cells after 48 hrs by MTT assay; assay type: cell-based; settings: hepa-1c1c7, 48 h
How it was run: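 Murine hepatoma cells in α-MEM with 10% heat- and charcoal-treated fetal calf serum, passages 6–17; MTT read-out as for the cancer lines but with 48 h compound exposure. Highest concentration tested 25 µM. IC50 from survival-versus-concentration curve; mean and SD, n = 3.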

HCT-116 [5] = experiment: Cell cycle arrest in human HCT116 cells released from G2 block assessed as accumulation at G2/M phase at 15 uM after 24 hrs by flow cytometry; assay type: functional
MCF7 [6] = experiment: Antiproliferative activity against human MCF7 cells after 72 hrs by MTT assay; assay type: functional, cell-based; settings: MCF7, 72 h
How it was run: (§2)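 Cells seeded at 10,000 (MCF7), 4000 (HCT116) or 5000 (CCL186) per well and grown 24 h; MCF7 and CCL186 in EMEM with pyruvate, glutamine, 10% FBS; HCT116 in McCoy's 5A with 10% FBS. Compounds from DMSO stocks (≤1% DMSO final), 72 h exposure; MTT 0.5 mg/ml for 3 h, formazan in DMSO read at 590 nm. IC50 from sigmoidal survival curve, three separate occasions.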

CYP1A1 [7] = biological target: T1, CYP1A1; experiment: Induction of CYP1A1 activity in mouse Hepa-1c1c7 cells assessed as induction ratio at 0.05 uM after 48 hrs by EROD assay relative to control; assay type: ADME, cell-based
How it was run: (§3)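 About 10,000 Hepa1c1c7 cells/well cultured 24 h, then compound (0.5% DMSO final) for 48 h, at roughly 4 × the concentration doubling NQO1 activity. After PBS wash, cells given 5 µM 7-ethoxyresorufin plus 2 mM salicylamide, 37 °C, 40 min; resorufin fluorescence ex 530/em 590 nm, corrected for compound fluorescence. Ratio = (treated − blank)/(DMSO control − blank); mean ± SD, n = 3.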

HCT-116 [8] = experiment: Antiproliferative activity against human HCT116 cells after 72 hrs by MTT assay; assay type: functional, cell-based; settings: HCT-116, 72 h
How it was run: as §2

HCT-116 [9] = experiment: Cell cycle arrest in human HCT116 cells released from G2 block assessed as accumulation at S phase at 15 uM after 24 hrs by flow cytometry; assay type: functional
HCT-116 [10] = experiment: Cell cycle arrest in human HCT116 cells released from G2 block assessed as accumulation at G1 phase at 15 uM after 24 hrs by flow cytometry; assay type: functional
MCF7 [11] = experiment: Selectivity ratio of IC50 for human CCL186 cells to IC50 for human MCF7 cells
How it was run: (§4)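 MTT assay. MCF7 and CCL186 cells were grown in EMEM/10% FBS, HCT116 in McCoy's 5A/10% FBS. Seeding was 10,000 (MCF7), 4000 (HCT116) and 5000 (CCL186) cells per well, 24 h. Compound exposure was 72 h, DMSO ≤1% final. MTT 0.5 mg/ml for 3 h, formazan dissolved in DMSO, A590. IC50 came from sigmoidal survival curves, with 3 separate occasions per concentration. Ratio = IC50 CCL186 / IC50 of the cancer line.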

[12] = Selectivity ratio of IC50 for human CCL186 cells to IC50 for human HCT116 cells; assay type: ADME, cell-based, HCT-116; settings: CCL186 cells and HCT116 cells, read-out: Ratio IC50
How it was run: as §4

HCT-116 [13] = experiment: Cell cycle arrest in human HCT116 cells released from G1 block assessed as accumulation at sub G1 phase at 15 uM after 24 hrs by flow cytometry; assay type: functional
HCT-116 [14] = experiment: Cell cycle arrest in human HCT116 cells released from G1 block assessed as accumulation at G1 phase at 15 uM after 24 hrs by flow cytometry; assay type: functional
HCT-116 [15] = experiment: Cell cycle arrest in human HCT116 cells released from G1 block assessed as accumulation at S phase at 15 uM after 24 hrs by flow cytometry; assay type: functional
[16] = Antiproliferative activity against human CCL186 cells after 72 hrs by MTT assay; assay type: cell-based; settings: CCL186, 72 h
How it was run: as §2

[17] = biological target: NAD(P)H dehydrogenase [quinone] 1 (Mus musculus) (UniProt Q64669); experiment: Induction of NQO1 activity in mouse Hepa-1c1c7 cells assessed as induction ratio at 0.05 uM after 48 hrs by MTT assay relative to control; assay type: cell-based
How it was run: as §1

HCT-116 [18] = experiment: Cell cycle arrest in human HCT116 cells released from G2 block assessed as accumulation at sub G1 phase at 15 uM after 24 hrs by flow cytometry; assay type: functional
HCT-116 [19] = experiment: Cell cycle arrest in human HCT116 cells released from G1 block assessed as accumulation at G2/M phase at 15 uM after 24 hrs by flow cytometry; assay type: functional
[20] = biological target: NAD(P)H dehydrogenase [quinone] 1 (Mus musculus) (UniProt Q64669); experiment: Induction of NQO1 activity in mouse Hepa-1c1c7 cells assessed as induction ratio at 0.1 uM after 48 hrs by MTT assay relative to control; assay type: cell-based
How it was run: as §1

CYP1A1 [21] = biological target: T1, CYP1A1; experiment: Induction of CYP1A1 activity in mouse Hepa-1c1c7 cells assessed as induction ratio at 0.1 uM after 48 hrs by EROD assay relative to control; assay type: ADME, cell-based
How it was run: as §3

[22] = biological target: NAD(P)H dehydrogenase [quinone] 1 (Mus musculus) (UniProt Q64669); experiment: Induction of NQO1 activity in mouse Hepa-1c1c7 cells assessed as induction ratio at 10 uM after 48 hrs by MTT assay relative to control; assay type: cell-based
How it was run: as §1

CYP1A1 [23] = biological target: T1, CYP1A1; experiment: Induction of CYP1A1 activity in mouse Hepa-1c1c7 cells assessed as induction ratio at 10 uM after 48 hrs by EROD assay relative to control; assay type: ADME, cell-based
How it was run: as §3

Structure (SMILES): O=C1Nc2cc(C(F)(F)F)ccc2/C1=C1\C(=O)Nc2ccc(F)cc21
Ratio [1]: 0.83 | fold induction at 48 h, 0.005 µM (CYP1A1 [2]): 3.72 | Ratio [3]: 3.09 | IC50 [4]: > 25 µM

Structure (SMILES): O=C1Nc2ccccc2/C1=C1\C(=O)Nc2ccc(Cl)cc21
Ratio [1]: 1.05 | fold induction at 48 h, 0.005 µM (CYP1A1 [2]): 2.31 | Ratio [3]: 2.42 | IC50 [4]: 20.5 µM

Structure (SMILES): COc1cccc(/C=C2/C(=O)Nc3cc(Cl)ccc32)c1
Ratio [20]: 2.56 | IC50 [4]: > 25 µM | fold induction at 48 h, 0.1 µM (CYP1A1 [21]): 1.51

Structure (SMILES): O=C1Nc2ccccc2/C1=C\c1cc(O)ccc1O
Ratio [22]: 7.69 | IC50 [4]: > 25 µM | fold induction at 48 h, 10 µM (CYP1A1 [23]): 2.87

More lines, main results first:

IC50 (MCF7 [6]): 8.9 µM | fold induction at 48 h, 0.05 µM (CYP1A1 [7]): 1.23 | IC50 (HCT-116 [8]): 8.4 µM | Ratio [17]: 3.31
Structure (SMILES): O=C1Nc2cc(F)ccc2/C1=C\c1cccc(C(F)(F)F)c1
Activity (HCT-116 [5]): 25% | Activity (HCT-116 [9]): 8.82% | Activity (HCT-116 [10]): 64.15% | Ratio IC50 (MCF7 [11]): 0.9 | selectivity ratio [12]: 0.8 | Activity (HCT-116 [13]): 12.68% | Activity (HCT-116 [14]): 64.93% | Activity (HCT-116 [15]): 8.04% | IC50 [16]: 7.5 µM | Activity (HCT-116 [18]): 2.49% | Activity (HCT-116 [19]): 14.58% | IC50 [4]: 2.2 µM

IC50 (MCF7 [6]): 7.5 µM | fold induction at 48 h, 0.05 µM (CYP1A1 [7]): 2.4 | IC50 (HCT-116 [8]): 3.8 µM | Ratio [17]: 5.2
Structure (SMILES): O=C1Nc2cc(Cl)ccc2/C1=C\c1cccc(C(F)(F)F)c1
Activity (HCT-116 [5]): 28.39% | Activity (HCT-116 [9]): 8.05% | Activity (HCT-116 [10]): 53.47% | Ratio IC50 (MCF7 [11]): 1.7 | selectivity ratio [12]: 0.9 | Activity (HCT-116 [13]): 12.39% | Activity (HCT-116 [14]): 65.55% | Activity (HCT-116 [15]): 7.1% | IC50 [16]: 6.6 µM | Activity (HCT-116 [18]): 10.62% | Activity (HCT-116 [19]): 15.13% | IC50 [4]: 1.1 µM

Ratio [20]: 3.85 | fold induction at 48 h, 0.1 µM (CYP1A1 [21]): 1.4
Structure (SMILES): O=C1Nc2ccccc2/C1=C\c1cccc(C(F)(F)F)c1
IC50 [4]: 3.9 µM

fold induction at 48 h, 0.005 µM (CYP1A1 [2]): 3.01 | Ratio [3]: 2.99
Structure (SMILES): O=C1Nc2ccccc2/C1=C1\C(=O)Nc2cc(C(F)(F)F)ccc21
Ratio [1]: 0.99 | IC50 [4]: > 25 µM
